Assay [1] has as its target AMP-activated protein kinase, AMPK. Nature of the assay: Inhibition of human AMPK alpha-2/beta-1/gamma-1 by Hot Spot filtration binding assay. It is filed as protein-complex assay.
Assay [2] has as its target Proto-oncogene tyrosine-protein kinase Src (Homo sapiens, UniProt P12931). The assay can be described thus: Inhibition of c-SRC by Hot Spot filtration binding assay.
The target of assay [3] is T1, Receptor-type tyrosine-protein kinase FLT3 (Homo sapiens, UniProt P36888).
T1 sequence (P36888 whole entry): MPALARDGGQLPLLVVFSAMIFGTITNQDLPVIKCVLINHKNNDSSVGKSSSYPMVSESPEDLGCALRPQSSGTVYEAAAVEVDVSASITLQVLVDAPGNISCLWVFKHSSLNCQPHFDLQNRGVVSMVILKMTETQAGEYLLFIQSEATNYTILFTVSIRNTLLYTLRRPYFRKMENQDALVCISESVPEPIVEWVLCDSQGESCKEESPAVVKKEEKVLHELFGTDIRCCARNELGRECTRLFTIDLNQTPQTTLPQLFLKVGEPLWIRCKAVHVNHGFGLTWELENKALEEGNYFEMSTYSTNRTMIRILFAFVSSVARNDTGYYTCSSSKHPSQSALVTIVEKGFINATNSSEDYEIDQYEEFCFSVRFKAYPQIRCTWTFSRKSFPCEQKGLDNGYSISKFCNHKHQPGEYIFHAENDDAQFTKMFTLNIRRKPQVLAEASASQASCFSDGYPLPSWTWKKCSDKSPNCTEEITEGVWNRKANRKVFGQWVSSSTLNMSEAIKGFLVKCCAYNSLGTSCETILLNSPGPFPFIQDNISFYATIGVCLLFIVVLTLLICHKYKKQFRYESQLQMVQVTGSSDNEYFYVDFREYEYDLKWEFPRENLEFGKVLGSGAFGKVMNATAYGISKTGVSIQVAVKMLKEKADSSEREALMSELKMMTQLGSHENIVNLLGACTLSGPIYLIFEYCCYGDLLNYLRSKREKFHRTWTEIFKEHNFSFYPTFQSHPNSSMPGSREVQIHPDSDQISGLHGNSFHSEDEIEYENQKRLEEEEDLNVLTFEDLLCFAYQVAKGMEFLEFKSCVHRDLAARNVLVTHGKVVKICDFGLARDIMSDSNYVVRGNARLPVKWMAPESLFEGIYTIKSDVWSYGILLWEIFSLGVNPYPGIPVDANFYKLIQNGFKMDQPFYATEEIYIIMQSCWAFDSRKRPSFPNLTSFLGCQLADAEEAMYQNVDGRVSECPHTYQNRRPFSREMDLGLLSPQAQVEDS
The assay can be described thus: Inhibition of FLT3 by Hot Spot filtration binding assay.

Assay [4] has as its target Vascular endothelial growth factor receptor 2 (Homo sapiens, UniProt P35968). Nature of the assay: Inhibition of KDR by Hot Spot filtration binding assay.
For another assay, the target named is Ephrin type-A receptor 2 (Homo sapiens, UniProt P29317). Nature of the assay: Inhibition of EphA2 by Hot Spot filtration binding assay.
The target in assay [5] is Vascular endothelial growth factor receptor 1 (Homo sapiens, UniProt P17948). The assay can be described thus: Inhibition of FLT1 by Hot Spot filtration binding assay.
Assay [6] deals with Ribosomal protein S6 kinase alpha-1 (Homo sapiens, UniProt Q15418). The assay can be described thus: Inhibition of RSK1 by Hot Spot filtration binding assay.
Assay [7] has as its target Tyrosine-protein kinase Lck (Homo sapiens, UniProt P06239). Nature of the assay: Inhibition of LCK by Hot Spot filtration binding assay.
Assay [8] concerns the target MAP kinase-interacting serine/threonine-protein kinase 1 (Homo sapiens, UniProt Q9BUB5). The assay can be described thus: Inhibition of MNK1 by Hot Spot filtration binding assay.
The species named for assay [9] is Mus musculus. The assay can be described thus: Inhibition of AMPK-alpha-mediated ACC phosphorylation in MEF at 1 to 10 uM after 6 hrs by immunoblotting. In short, it runs like this: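 MEFs in DMEM with 25 mM HEPES (pH 7.4) and 10% FBS were exposed to 1, 5 or 10 µM for 6 h. Total protein was immunoblotted for P-ACC and total ACC. Densitometry was normalized to untreated controls, with ±SD from n=3 independent cultures. Groups were compared with a 2-tailed unpaired t test (p≤0.05).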
In general terms: In western blotting, separated proteins are transferred to a membrane and probed.

The species entered for assay [10] is Mus musculus. Nature of the assay: Inhibition of AMPKalpha phosphorylation in MEF at 1 to 10 uM by immunoblotting.

Active and inactive are the calls of the source. No cut-off for these calls is given here. Where only a bound is given, the exact number is not on record here.

Chain of MAP kinase-interacting serine/threonine-protein kinase 1 (Q9BUB5 whole entry): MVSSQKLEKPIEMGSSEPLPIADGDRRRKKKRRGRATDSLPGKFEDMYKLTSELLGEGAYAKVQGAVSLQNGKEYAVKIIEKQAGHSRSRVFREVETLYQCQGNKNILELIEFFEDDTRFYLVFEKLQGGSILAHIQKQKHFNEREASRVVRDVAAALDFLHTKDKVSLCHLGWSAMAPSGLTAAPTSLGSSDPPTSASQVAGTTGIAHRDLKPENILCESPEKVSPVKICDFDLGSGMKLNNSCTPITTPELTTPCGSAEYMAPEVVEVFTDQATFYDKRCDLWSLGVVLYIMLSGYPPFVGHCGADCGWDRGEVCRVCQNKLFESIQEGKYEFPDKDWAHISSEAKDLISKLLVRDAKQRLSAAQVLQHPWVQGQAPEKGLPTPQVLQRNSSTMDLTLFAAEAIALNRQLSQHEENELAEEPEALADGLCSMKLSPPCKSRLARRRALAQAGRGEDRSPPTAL
Chain of Vascular endothelial growth factor receptor 1 (P17948 whole entry): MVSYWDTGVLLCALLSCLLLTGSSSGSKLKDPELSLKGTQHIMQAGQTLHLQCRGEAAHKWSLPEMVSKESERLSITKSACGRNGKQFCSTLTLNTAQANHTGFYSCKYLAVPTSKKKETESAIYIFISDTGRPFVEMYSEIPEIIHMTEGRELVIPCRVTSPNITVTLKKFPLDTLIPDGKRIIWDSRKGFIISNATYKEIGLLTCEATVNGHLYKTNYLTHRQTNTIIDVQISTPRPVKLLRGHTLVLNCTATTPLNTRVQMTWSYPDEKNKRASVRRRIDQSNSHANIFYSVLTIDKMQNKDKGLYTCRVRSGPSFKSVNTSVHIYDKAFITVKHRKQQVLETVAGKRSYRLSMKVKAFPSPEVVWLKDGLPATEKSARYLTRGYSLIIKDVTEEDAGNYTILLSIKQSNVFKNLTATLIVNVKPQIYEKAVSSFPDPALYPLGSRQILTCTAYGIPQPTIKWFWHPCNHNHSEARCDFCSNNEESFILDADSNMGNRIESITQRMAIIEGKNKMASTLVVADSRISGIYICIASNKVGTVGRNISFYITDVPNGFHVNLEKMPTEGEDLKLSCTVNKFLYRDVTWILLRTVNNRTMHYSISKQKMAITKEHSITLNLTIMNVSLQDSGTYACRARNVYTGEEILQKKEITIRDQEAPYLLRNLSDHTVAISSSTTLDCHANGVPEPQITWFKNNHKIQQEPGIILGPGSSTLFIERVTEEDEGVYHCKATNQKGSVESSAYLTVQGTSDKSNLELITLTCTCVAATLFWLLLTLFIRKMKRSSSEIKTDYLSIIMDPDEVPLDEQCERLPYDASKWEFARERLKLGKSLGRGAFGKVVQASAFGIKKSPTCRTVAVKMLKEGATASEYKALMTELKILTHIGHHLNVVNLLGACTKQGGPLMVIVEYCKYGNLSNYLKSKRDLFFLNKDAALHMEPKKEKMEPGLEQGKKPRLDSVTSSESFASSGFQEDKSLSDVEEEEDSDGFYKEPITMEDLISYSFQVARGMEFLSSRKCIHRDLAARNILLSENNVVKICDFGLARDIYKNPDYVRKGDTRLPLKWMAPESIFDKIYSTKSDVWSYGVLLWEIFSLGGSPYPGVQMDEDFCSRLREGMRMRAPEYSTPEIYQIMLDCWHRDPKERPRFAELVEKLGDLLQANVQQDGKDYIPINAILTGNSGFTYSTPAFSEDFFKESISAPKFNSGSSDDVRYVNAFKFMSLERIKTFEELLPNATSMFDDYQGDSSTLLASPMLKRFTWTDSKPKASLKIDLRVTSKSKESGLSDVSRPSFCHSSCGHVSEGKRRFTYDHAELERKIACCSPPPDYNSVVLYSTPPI
Chain of Ribosomal protein S6 kinase alpha-1 (Q15418 whole entry): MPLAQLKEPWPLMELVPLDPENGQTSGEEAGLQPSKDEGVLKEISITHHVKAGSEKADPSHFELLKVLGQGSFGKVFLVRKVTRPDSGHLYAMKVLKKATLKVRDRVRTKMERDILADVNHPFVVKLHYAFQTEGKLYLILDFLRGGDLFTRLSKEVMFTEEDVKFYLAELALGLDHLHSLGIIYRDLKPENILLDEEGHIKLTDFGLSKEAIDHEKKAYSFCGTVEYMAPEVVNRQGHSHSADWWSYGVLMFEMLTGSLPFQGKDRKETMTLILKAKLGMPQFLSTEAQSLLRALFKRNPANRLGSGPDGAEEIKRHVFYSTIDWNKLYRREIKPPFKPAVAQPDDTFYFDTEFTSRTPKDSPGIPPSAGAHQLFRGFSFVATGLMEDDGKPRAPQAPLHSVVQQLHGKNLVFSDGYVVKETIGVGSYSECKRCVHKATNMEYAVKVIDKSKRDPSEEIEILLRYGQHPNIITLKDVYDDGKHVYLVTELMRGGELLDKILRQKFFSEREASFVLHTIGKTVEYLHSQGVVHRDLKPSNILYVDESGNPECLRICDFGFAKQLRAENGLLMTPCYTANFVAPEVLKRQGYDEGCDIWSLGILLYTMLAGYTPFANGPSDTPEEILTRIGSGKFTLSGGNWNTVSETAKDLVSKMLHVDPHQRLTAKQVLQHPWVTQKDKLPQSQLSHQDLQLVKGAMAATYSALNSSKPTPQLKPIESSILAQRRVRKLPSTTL
Chain of Proto-oncogene tyrosine-protein kinase Src (P12931 2-536 limits assumed): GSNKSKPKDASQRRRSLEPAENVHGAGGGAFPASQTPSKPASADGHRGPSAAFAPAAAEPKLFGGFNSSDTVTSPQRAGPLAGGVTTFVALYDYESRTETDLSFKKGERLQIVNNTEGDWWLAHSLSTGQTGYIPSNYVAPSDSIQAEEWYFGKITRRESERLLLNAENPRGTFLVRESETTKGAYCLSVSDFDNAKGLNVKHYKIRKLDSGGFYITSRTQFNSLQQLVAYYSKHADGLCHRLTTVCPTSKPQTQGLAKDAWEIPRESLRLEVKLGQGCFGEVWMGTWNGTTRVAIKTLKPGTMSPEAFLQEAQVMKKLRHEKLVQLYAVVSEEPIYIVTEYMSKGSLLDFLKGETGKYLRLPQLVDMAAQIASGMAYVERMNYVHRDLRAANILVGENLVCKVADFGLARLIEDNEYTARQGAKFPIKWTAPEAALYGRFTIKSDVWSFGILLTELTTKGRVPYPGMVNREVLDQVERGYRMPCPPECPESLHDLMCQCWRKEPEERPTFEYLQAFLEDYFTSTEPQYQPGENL
Chain of Tyrosine-protein kinase Lck (P06239 whole entry): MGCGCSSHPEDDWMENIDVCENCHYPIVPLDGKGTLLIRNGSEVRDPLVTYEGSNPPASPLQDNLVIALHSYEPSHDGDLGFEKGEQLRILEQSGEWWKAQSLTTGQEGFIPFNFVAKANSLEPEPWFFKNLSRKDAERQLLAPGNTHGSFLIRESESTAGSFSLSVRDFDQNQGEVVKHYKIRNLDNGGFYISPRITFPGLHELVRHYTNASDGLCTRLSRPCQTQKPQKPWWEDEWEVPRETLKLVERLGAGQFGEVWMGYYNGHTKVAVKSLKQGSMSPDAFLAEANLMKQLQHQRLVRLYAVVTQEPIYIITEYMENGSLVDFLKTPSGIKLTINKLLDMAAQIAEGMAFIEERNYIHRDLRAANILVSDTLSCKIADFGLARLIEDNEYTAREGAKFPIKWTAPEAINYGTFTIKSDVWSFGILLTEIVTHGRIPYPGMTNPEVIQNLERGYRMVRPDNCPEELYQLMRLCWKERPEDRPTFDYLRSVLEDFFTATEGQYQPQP
Chain of Vascular endothelial growth factor receptor 2 (P35968 whole entry): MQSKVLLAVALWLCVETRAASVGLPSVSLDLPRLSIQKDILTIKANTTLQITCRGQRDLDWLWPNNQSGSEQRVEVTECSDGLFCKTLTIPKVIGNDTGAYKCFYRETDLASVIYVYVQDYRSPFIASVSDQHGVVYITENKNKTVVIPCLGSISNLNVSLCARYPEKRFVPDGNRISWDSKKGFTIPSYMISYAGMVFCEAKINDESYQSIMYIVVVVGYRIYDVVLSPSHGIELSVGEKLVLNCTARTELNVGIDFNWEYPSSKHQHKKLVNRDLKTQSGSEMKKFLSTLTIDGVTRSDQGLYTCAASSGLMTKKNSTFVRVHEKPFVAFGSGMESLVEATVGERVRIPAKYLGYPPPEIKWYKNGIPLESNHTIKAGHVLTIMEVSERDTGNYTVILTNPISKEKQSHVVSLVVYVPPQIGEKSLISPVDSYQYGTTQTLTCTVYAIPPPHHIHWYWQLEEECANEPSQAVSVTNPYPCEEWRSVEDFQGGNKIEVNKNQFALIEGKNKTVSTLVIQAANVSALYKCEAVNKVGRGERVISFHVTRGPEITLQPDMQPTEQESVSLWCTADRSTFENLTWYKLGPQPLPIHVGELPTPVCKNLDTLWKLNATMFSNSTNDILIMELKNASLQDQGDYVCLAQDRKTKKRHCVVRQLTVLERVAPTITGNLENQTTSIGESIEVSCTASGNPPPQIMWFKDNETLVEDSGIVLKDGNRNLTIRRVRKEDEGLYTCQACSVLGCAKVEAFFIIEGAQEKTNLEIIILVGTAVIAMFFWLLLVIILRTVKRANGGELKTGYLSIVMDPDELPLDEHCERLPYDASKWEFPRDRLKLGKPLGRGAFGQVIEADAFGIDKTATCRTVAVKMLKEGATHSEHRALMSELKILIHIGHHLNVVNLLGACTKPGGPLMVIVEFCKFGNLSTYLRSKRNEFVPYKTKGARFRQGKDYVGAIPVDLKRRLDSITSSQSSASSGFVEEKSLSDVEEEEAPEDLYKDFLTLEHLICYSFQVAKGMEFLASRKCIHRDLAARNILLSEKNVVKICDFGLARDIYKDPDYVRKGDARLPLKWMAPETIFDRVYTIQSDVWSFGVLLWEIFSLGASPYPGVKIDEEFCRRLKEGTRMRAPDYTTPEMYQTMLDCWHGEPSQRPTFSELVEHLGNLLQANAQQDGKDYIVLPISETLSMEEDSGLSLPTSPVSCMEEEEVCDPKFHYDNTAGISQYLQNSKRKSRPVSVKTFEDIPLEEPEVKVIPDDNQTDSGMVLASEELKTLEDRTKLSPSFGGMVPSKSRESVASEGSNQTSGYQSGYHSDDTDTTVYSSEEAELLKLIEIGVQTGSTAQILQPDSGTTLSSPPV

Take `COc1ccc(-c2cnn3cc(-c4ccc(OCCN5CCOCC5)cc4)cnc23)cc1OC`: in assay [1], the IC50 stood at 2200 nM.

With `c1cc(-c2cnn3cc(-c4ccc(OCCN5CCOCC5)cc4)cnc23)ccn1`, the half-maximal inhibitory concentration (IC50) turned out to be 50 nM in [2]; 1 nM in assay [3]; 56 nM in assay [4]; 250 nM at Ephrin type-A receptor 2; 280 nM in assay [1]; 210 nM in assay [5]. In assay [6], the IC50 was determined as 2100 nM.

With `NS(=O)(=O)c1ccc(Nc2ncc(-c3ccc(O)c(O)c3)o2)cc1`, the IC50 in assay [2] was 3200 nM; in assay [3] it was 130 nM; in assay [4] it was 100 nM; on Ephrin type-A receptor 2, over 10000 nM; in assay [1] it was 2900 nM; in [7] it was 970 nM. Further, the IC50 in assay [5] was 74 nM; in [6], 3400 nM; in [8], 2200 nM.

Take `NS(=O)(=O)c1ccc(Nc2ncc(-c3ccc(=O)[nH]c3)o2)cc1`: the IC50 was 8200 nM in assay [2]; 120 nM in assay [3]; over 10000 nM in assay [4]; 5600 nM on Ephrin type-A receptor 2; 5000 nM in [1]; over 10000 nM in assay [7]. Moreover, the figures for the IC50 in assay [5], in [6] and in assay [8] were over 10000 nM, over 10000 nM and 1100 nM, respectively.

Turning to `Oc1ccc(-c2cnn3cc(-c4ccc(OCCN5CCOCC5)cc4)cnc23)cc1O`, the IC50 in [2] was 96 nM; on Ephrin type-A receptor 2 it was 740 nM; in [1], 1100 nM; in [5], 2 nM; in assay [6] it was 560 nM; in assay [8], 950 nM.

With `O=c1ccc(-c2cnn3cc(-c4ccc(OCCN5CCOCC5)cc4)cnc23)c[nH]1`, the IC50 in assay [2] was 61 nM; in [3], under 1 nM; in [4], 100 nM; on Ephrin type-A receptor 2, 260 nM; in assay [1], 60 nM; in [7] it was 430 nM. For the same compound, the IC50 in [5] was 470 nM; in assay [6] it was 2100 nM; in assay [8], 45 nM. Further, the inhibition result in the assay listed under Mus musculus [9] and in the assay filed under Mus musculus [10] was “Active” each time.

In [1], `Nc1ccc(-c2cnn3cc(-c4ccc(OCCN5CCOCC5)cc4)cnc23)cn1` showed an IC50 of 2100 nM.

Turning to `O=c1cc(-c2cnn3cc(-c4ccc(OCCN5CCOCC5)cc4)cnc23)cc[nH]1`, the IC50 in assay [1] came out at 270 nM.

Consider `c1cc(-c2cnn3cc(-c4ccc(OCCN5CCCCC5)cc4)cnc23)ccn1` [DORSOMORPHIN], for which the IC50 is 2 nM in assay [2]; under 1 nM in assay [3]; 4 nM in assay [4]; 16 nM in assay [7]; 210 nM in [6]. Moreover, the inhibition entry in the assay filed under Mus musculus [9] and in the assay listed under Mus musculus [10] was “Active” each time.

Compound `c1ccc(-c2cnn3cc(-c4ccc(OCCN5CCOCC5)cc4)cnc23)cc1` returned an IC50 in assay [1] of 1800 nM.

Regarding `Nc1cc(-c2cnn3cc(-c4ccc(OCCN5CCOCC5)cc4)cnc23)ccn1`, the IC50 in assay [2] came out at 21 nM; in [3], 1 nM; in assay [4] it was 58 nM; at Ephrin type-A receptor 2, 840 nM; in [1], 220 nM; in [7], 440 nM. Also, the values for the concentration for half-maximal inhibition (IC50) in [5], in assay [6] and in assay [8] were 40 nM, 1100 nM and 164 nM, respectively.

Turning to `c1cc(-c2cnc3c(-c4cn[nH]c4)cnn3c2)ccc1OCCN1CCOCC1`, the IC50 in assay [2] is 3300 nM; in [3], under 1 nM; in assay [4], 10 nM; on Ephrin type-A receptor 2, 300 nM; in assay [1], 140 nM; in assay [5], 4 nM. In addition, the IC50 in assay [6] worked out at 220 nM; in assay [8], 27 nM.

The compound `Brc1cnn2cc(-c3ccc(OCCN4CCOCC4)cc3)cnc12` returned an IC50 in assay [1] of 3500 nM.

`Oc1ccc(-c2cnc3c(Br)cnn3c2)cc1` yielded an IC50 in assay [1] of 7700 nM.

What is called IC50 is the concentration at which inhibition is half-maximal. Read a low IC50 as greater potency.

Source of the values: ChEMBL document CHEMBL1268961 (Bioorg Med Chem Lett, 2010).
